Reference: ChEMBL document CHEMBL1275343, “A diverse series of substituted benzenesulfonamides as aldose reductase inhibitors with antioxidant activity: design, synthesis, and in vitro activity” (J Med Chem, 2010)
pIC50: −log10 of the molar value.

What was measured:
[1] = test system: Radical scavenging activity; assay: Antioxidant activity assessed as ratio of IC50 for DPPH radical scavenging activity to concentration of DPPH; assay type: functional
[2] = biological target: Aldo-keto reductase family 1 member B1 (Rattus norvegicus) (UniProt P07943); assay: Inhibition of Fischer-344 rat lens ALR2 at 100 uM; assay type: tissue-based; settings: Lens of camera-type eye
[3] = test system: Radical scavenging activity; assay: Antioxidant activity assessed as DPPH radical scavenging activity after 270 mins by least-square analysis; assay type: functional
[4] = species: Rattus norvegicus; assay: Selectivity ratio of IC50 for Fischer-344 rat kidney AK1A1 to IC50 for Fischer-344 rat lens ALR2; assay type: tissue-based; settings: Lens of camera-type eye
[5] = biological target: Aldo-keto reductase family 1 member B1 (Rattus norvegicus, UniProt P07943); assay: Inhibition of Fischer-344 rat lens ALR2 by least-square analysis; assay type: tissue-based, Lens of camera-type eye
How it was run: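 Lenses from Fischer-344 rats of both sexes as ALR2 source; NADPH oxidation followed spectrophotometrically. Five concentrations, IC50 by least-squares of linear portion of log(dose)-response curves (0.889<r²<0.994); triplicate.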

[6] = biological target: T1, Aldo-keto reductase family 1 member A1 (Rattus norvegicus) (UniProt P51635); assay: Inhibition of Fischer-344 rat kidney AK1A1 at 100 uM
T1 sequence (whole entry): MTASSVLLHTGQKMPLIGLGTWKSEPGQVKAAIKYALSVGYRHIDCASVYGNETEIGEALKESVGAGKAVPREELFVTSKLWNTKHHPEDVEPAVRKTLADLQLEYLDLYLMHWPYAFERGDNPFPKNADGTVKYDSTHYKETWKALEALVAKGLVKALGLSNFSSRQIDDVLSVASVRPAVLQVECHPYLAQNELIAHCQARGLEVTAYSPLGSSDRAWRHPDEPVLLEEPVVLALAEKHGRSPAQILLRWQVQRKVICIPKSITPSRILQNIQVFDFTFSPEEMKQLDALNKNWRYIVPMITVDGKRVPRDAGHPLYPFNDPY

[7] = biological target: T2, Aldo-keto reductase family 1 member A1 (Rattus norvegicus, UniProt P51635); assay: Inhibition of Fischer-344 rat kidney AK1A1
T2 sequence (P51635 whole entry): T1 sequence (whole entry)

[8] = Antioxidant activity in L-alpha-phosphatidylcholine dioleoyl liposome assessed as inhibition of AAPH-induced lipid peroxidation by LOOH assay; assay type: functional
How it was run: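 Unilamellar DOPC liposomes (0.8 mM) peroxidized by aqueous-phase peroxyl radicals from thermal decomposition of AAPH; Trolox standard; lipid hydroperoxide (LOOH) quantified against a calibration curve.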

[9] = DPPH radical scavenging activity assessed as initial rate of interaction at 0.2 mM; assay type: functional
How it was run: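 Equimolar compound and DPPH (0.2 mM each) in ethanol; initial rate estimated from the roughly linear absorbance decrease over the first 30 s. Triplicate.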

[10] = biological target: T3, Aldo-keto reductase family 1 member A1 (Homo sapiens, UniProt P14550); assay: Inhibition of AK1A1
T3 sequence (P14550 whole entry): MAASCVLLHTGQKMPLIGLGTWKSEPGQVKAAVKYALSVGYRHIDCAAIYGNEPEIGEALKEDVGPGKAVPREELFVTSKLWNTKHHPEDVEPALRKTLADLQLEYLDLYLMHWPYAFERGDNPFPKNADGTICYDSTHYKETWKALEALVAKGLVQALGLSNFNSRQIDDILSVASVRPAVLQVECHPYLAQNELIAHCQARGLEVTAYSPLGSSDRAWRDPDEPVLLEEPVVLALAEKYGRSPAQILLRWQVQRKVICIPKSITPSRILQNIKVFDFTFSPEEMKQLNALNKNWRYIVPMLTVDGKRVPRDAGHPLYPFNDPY

[11] = species: Rattus norvegicus; assay: Selectivity ratio of inhibition of Fischer-344 rat lens ALR2sto inhibition of Fischer-344 rat kidney AK1A1 at 100 uM; assay type: tissue-based; settings: Lens of camera-type eye
How it was run: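 Ratio of % inhibition of rat lens ALR2 to % inhibition of rat kidney ALR1, each measured at 100 μM compound.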

| Compound | Ratio [1] | inhibition [2] | pIC50 [3] | Ratio IC50 [4] | pIC50 [5] | inhibition [6] | pIC50 [7] | pIC50 [8] | Activity [9] | pIC50 [10] | Selectivity ratio [11] |
| --- | --- | --- | --- | --- | --- | --- | --- | --- | --- | --- | --- |
| O=C(Nc1ccc(S(=O)(=O)Nc2cc(F)c(O)c(F)c2)cc1)c1ccccc1 | 0.25 | 87.7% | 4.30 | 0.87 | 5.10 | 81.1% | 5.16 | 4.16 | 0.817 s⁻¹ | – | – |
| CCCC(CCC)C(=O)O [VALPROIC ACID] | – | – | – | – | – | – | – | – | – | 4.30 | – |
| O=C1NOC[C@H]1NS(=O)(=O)c1ccccc1 | – | 25.7% | – | – | – | 22.4% | – | – | – | – | 1.15 |
| COc1ccc(C(=O)Nc2ccc(S(=O)(=O)Nc3cc(F)c(O)c(F)c3)cc2)cc1 | 0.26 | 77.9% | 4.24 | 1.03 | 4.92 | 71.7% | 4.91 | 4.15 | 0.995 s⁻¹ | – | – |
| O=C(O)CNS(=O)(=O)c1ccccc1 | – | 51.7% | – | – | 4.06 | 30.5% | – | – | – | – | 1.69 |
| O=[N+]([O-])c1ccc(S(=O)(=O)N(Cc2ccc(Br)cc2F)c2cc(F)c(O)c(F)c2)cc1 | 0.31 | 75.1% | 4.21 | 1.71 | 5.05 | 69.8% | 4.81 | 4.21 | 0.974 s⁻¹ | – | – |
| O=S(=O)(Nc1cc(F)c(O)c(F)c1)c1ccc(-n2cccc2)cc1 | 0.24 | 61.1% | 4.31 | 4.92 | 4.24 | 41.7% | 3.55 | 4.01 | 0.489 s⁻¹ | – | – |
| O=S(=O)(Nc1cc(F)c(O)c(F)c1)c1ccccc1 | 0.25 | 71.3% | 4.31 | 0.6 | – | 79.2% | 4.71 | 4.02 | 0.498 s⁻¹ | – | 0.89 |
| CCNC(=O)Nc1ccc(S(=O)(=O)Nc2cc(F)c(O)c(F)c2)cc1 | 0.28 | 63.6% | 4.29 | 0.67 | 4.42 | 68.5% | 4.59 | 4.09 | 0.859 s⁻¹ | – | – |
| O=S(=O)(NCc1nnn[nH]1)c1ccccc1 | – | 23.8% | – | – | – | 19.9% | – | – | – | – | 1.2 |
| O=C1NOC[C@@H]1NS(=O)(=O)c1ccccc1 | – | 48.9% | – | – | 4.15 | 2.67% | – | – | – | – | 18.3 |
| Nc1ccc(S(=O)(=O)Nc2cc(F)c(O)c(F)c2)cc1 | 0.22 | 84.1% | 4.35 | 0.73 | – | 85.4% | 4.99 | 4.32 | 0.777 s⁻¹ | – | – |
| O=S(=O)(c1ccccc1)N(c1cc(F)c(O)c(F)c1)S(=O)(=O)c1ccccc1 | 0.32 | 65.1% | 4.20 | 0.35 | 4.55 | 93.8% | 5.01 | 3.86 | 0.967 s⁻¹ | – | – |
| COc1ccc(S(=O)(=O)Nc2cc(F)c(O)c(F)c2)cc1 | 0.23 | 79.5% | 4.34 | 1.54 | – | 83% | 4.62 | 4.26 | 0.661 s⁻¹ | – | – |
| O=S(=O)(Nc1cc(F)c(O)c(F)c1)c1ccc(C(F)(F)F)cc1 | 0.23 | 55.8% | 4.35 | 1.15 | 4.04 | 50.6% | 3.98 | 4.18 | 0.49 s⁻¹ | – | – |
| O=S(=O)(Nc1nnn[nH]1)c1ccccc1 | – | 44.8% | – | – | – | 21.7% | – | – | – | – | 2.06 |
| Nc1ccc(S(=O)(=O)N(Cc2ccc(Br)cc2F)c2cc(F)c(O)c(F)c2)cc1 | 0.31 | 87.4% | 4.21 | 0.81 | 6.40 | 95.3% | 6.49 | 4.14 | 0.977 s⁻¹ | – | – |
| O=S(=O)(c1ccccc1)N(Cc1ccc(Br)cc1F)c1cc(F)c(O)c(F)c1 | 0.3 | 74.6% | 4.22 | 2.09 | 5.24 | 69.2% | 4.92 | 4.18 | 1 s⁻¹ | – | – |
| O=[N+]([O-])c1ccc(S(=O)(=O)Nc2cc(F)c(O)c(F)c2)cc1 | 0.27 | 63.9% | 4.26 | 2.99 | – | 55.7% | 3.88 | 4.34 | 0.465 s⁻¹ | – | – |
| Cc1c(C)c2c(c(C)c1O)CCC(C)(C(=O)O)O2 (centres undefined) [TROLOX] | 0.19 | – | 4.43 | – | – | – | – | 4.03 | 1.81 s⁻¹ | – | – |
| CS(=O)(=O)NC(=O)CNS(=O)(=O)c1ccccc1 | – | 32.9% | – | – | – | 12.2% | – | – | – | – | 2.69 |
